Assay results as given in PMC10825487 (Heliyon, 2024).

target: DENV2 NS2B-NS3 protease (Dengue virus type 2, UniProt P29990); assay: DENV2 NS2B-NS3 protease inhibition assay; type: biochemical; settings: not given
Method in brief: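 Recombinant DENV-2 NS2B-NS3 protease (pQE-30, E. coli XL1-Blue MRF', IPTG-induced, Ni-NTA-purified) at 3.5 µM in 200 mM Tris-HCl pH 8.5. Preincubated with test compound (700 µM screen; 5.5–700.0 µM for IC50) for 10 min at 37 °C. Then 150 µM Boc-Gly-Arg-Arg-MCA added, 1 h at 37 °C. AMC read at ex 365/em 410 nm. % inhibition relative to enzyme+substrate control, buffer blank subtracted. n = 3; IC50 by nonlinear regression.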

Chain of DENV2 NS2B-NS3 protease (P29990 1346-1475): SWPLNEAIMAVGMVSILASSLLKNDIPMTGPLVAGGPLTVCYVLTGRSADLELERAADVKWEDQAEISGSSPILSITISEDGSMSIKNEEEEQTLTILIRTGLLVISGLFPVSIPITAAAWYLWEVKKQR
Chain of DENV2 NS2B-NS3 protease (P29990 1476-1653): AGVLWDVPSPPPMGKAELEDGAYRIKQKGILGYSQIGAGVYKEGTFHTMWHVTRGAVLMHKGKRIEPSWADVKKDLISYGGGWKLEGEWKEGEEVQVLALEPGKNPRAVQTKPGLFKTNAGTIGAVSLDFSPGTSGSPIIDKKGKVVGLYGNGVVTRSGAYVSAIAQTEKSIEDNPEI

Q: Which inhibition at 700 µM does the source give for `COc1ccc(-c2nc3cc4nc5ccccc5nc4cc3[nH]2)cc1[N+](=O)[O-]` [Compound 3a, 2-(4-methoxy-3-nitrophenyl)-1H-imidazo [4,5-b]phenazine] here?
A: The inhibition at 700 µM was 83.5 ± 1.96%.

Q: Which inhibition at 700 µM does the source give for `Oc1ccccc1-c1nc2cc3nc4ccccc4nc3cc2[nH]1` [Compound 3b, 2-(2-hydroxyphenyl)-1H-imidazo [4,5-b]phenazine] here?
A: Its inhibition at 700 µM is 46.6 ± 1.68%.

Q: `COc1ccc(-c2nc3cc4nc5ccccc5nc4cc3[nH]2)cc1OC` [Compound 3c, 2-(3,4-dimethoxyphenyl)-1H-imidazo [4,5-b]phenazine] was tested. Which inhibition at 700 µM did it give?
A: The inhibition at 700 µM was 55.31 ± 0.39%.

Q: Which inhibition at 700 µM does the source give for `COc1cc([N+](=O)[O-])ccc1-c1nc2cc3nc4ccccc4nc3cc2[nH]1` [Compound 3d, 2-(2-methoxy-4-nitrophenyl)-1H-imidazo [4,5-b]phenazine] here?
A: The inhibition at 700 µM was 83.9 ± 1.67%.

Q: With `O=[N+]([O-])c1ccc(-c2nc3cc4nc5ccccc5nc4cc3[nH]2)cc1O` [Compound 3e, 2-(3-hydroxy-4-nitrophenyl)-1H-imidazo [4,5-b]phenazine] as the compound, how does the inhibition at 700 µM read?
A: The inhibition at 700 µM was 95.5 ± 1.75%.

Q: For `Oc1c(Br)cccc1-c1nc2cc3nc4ccccc4nc3cc2[nH]1` [Compound 3f, 2-(3-bromo-2-hydroxyphenyl)-1H-imidazo [4,5-b]phenazine], which inhibition at 700 µM is on record?
A: The inhibition at 700 µM was 70.8 ± 1.46%.

Q: Which inhibition at 700 µM does the source give for `COc1cc(-c2nc3cc4nc5ccccc5nc4cc3[nH]2)cc(OC)c1OC` [Compound 3g, 2-(3,4,5-trimethoxyphenyl)-1H-imidazo [4,5-b]phenazine] here?
A: The inhibition at 700 µM was 53.3 ± 2.76%.

Q: How did the inhibition at 700 µM turn out when `Oc1ccc(-c2nc3cc4nc5ccccc5nc4cc3[nH]2)c(O)c1` [Compound 3h, 2-(2,4-dihydroxyphenyl)-1H-imidazo [4,5-b]phenazine] was run?
A: Its inhibition at 700 µM is 84.7 ± 1.26%.

Q: For `CC(C)c1ccc(-c2nc3cc4nc5ccccc5nc4cc3[nH]2)cc1` [Compound 3i, 2-(4-isopropylphenyl)-1H-imidazo [4,5-b]phenazine], which inhibition at 700 µM is on record?
A: The inhibition at 700 µM was 75.68 ± 0.26%.

Q: `Oc1ccc(-c2nc3cc4nc5ccccc5nc4cc3[nH]2)cc1` [Compound 3j, 2-(4-hydroxyphenyl)-1H-imidazo [4,5-b]phenazine] was tested. Which inhibition at 700 µM did it give?
A: Its inhibition at 700 µM is 60.3 ± 2.27%.

Q: Which inhibition at 700 µM does the source give for `FC(F)(F)Oc1ccc(-c2nc3cc4nc5ccccc5nc4cc3[nH]2)cc1` [Compound 3k, 2-(4-(trifluoromethoxy)phenyl)-1H-imidazo [4,5-b]phenazine] here?
A: The inhibition at 700 µM was 63.3 ± 2.8%.

Q: With `Fc1ccccc1-c1nc2cc3nc4ccccc4nc3cc2[nH]1` [Compound 3l, 2-(2-fluorophenyl)-1H-imidazo [4,5-b]phenazine] as the compound, how does the inhibition at 700 µM read?
A: Its inhibition at 700 µM is 78.23 ± 0.03%.

Q: For `Fc1ccc(-c2nc3cc4nc5ccccc5nc4cc3[nH]2)cc1` [Compound 3m, 2-(4-fluorophenyl)-1H-imidazo [4,5-b]phenazine], which inhibition at 700 µM is on record?
A: The inhibition at 700 µM was 84.8 ± 0.89%.

Q: For `O=c1c(O)c(-c2ccc(O)c(O)c2)oc2cc(O)cc(O)c12` [Quercetin, reference compound], which inhibition at 700 µM is on record?
A: Its inhibition at 700 µM is 90.27 ± 0.49%.

same assay, conditions: IC50 (Table 3), in vitro inhibition of DENV2 NS2B-NS3 protease, two decimals

Q: With `O=[N+]([O-])c1ccc(-c2nc3cc4nc5ccccc5nc4cc3[nH]2)cc1O` [Compound 3e, 2-(3-hydroxy-4-nitrophenyl)-1H-imidazo [4,5-b]phenazine] as the compound, how does the IC50 read?
A: Its IC50 is 54.8 µM.

Q: `FC(F)(F)Oc1ccc(-c2nc3cc4nc5ccccc5nc4cc3[nH]2)cc1` [Compound 3k, 2-(4-(trifluoromethoxy)phenyl)-1H-imidazo [4,5-b]phenazine] was tested. Which IC50 did it give?
A: The IC50 was 71.9 µM.

Q: `O=c1c(O)c(-c2ccc(O)c(O)c2)oc2cc(O)cc(O)c12` [Quercetin, reference compound] was tested. Which IC50 did it give?
A: The IC50 was 105 µM.

same assay, conditions: based on IC50, compared to 3e

Q: For `COc1ccc(-c2nc3cc4nc5ccccc5nc4cc3[nH]2)cc1[N+](=O)[O-]` [Compound 3a, 2-(4-methoxy-3-nitrophenyl)-1H-imidazo [4,5-b]phenazine], which “fold decrease of inhibitory activity” value is on record?
A: The value was 1 fold.

Q: For `COc1cc([N+](=O)[O-])ccc1-c1nc2cc3nc4ccccc4nc3cc2[nH]1` [Compound 3d, 2-(2-methoxy-4-nitrophenyl)-1H-imidazo [4,5-b]phenazine], which “fold decrease of inhibitory activity” value is on record?
A: The value was 1.4 fold.

Q: How did the “fold decrease of inhibitory activity” value turn out when `Oc1ccc(-c2nc3cc4nc5ccccc5nc4cc3[nH]2)cc1` [Compound 3j, 2-(4-hydroxyphenyl)-1H-imidazo [4,5-b]phenazine] was run?
A: Its value is 3 fold.

same assay, conditions: based on IC50, compared to 3k

Q: How did the “fold decrease of inhibition” value turn out when `Fc1ccc(-c2nc3cc4nc5ccccc5nc4cc3[nH]2)cc1` [Compound 3m, 2-(4-fluorophenyl)-1H-imidazo [4,5-b]phenazine] was run?
A: The value was 2.2 fold.
